Results published in ChEMBL document CHEMBL1275452, “Epidemiological cutoffs and cross-resistance to azole drugs in Aspergillus fumigatus” (2008).
Values after ≈ are worked out from the molar mass of the structure shown.

Columns and labels:
Assay type in all cases: functional
Aspergillus fumigatus [1] = experiment: Antimicrobial activity against azole-resistant Aspergillus fumigatus harboring G54V, G54E, G54R and G54W mutation in cyp51A gene after 48 hrs by microdilution method
Summary of the method: (§1)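 EUCAST broth microdilution in RPMI 1640 supplemented to 2% glucose. Inoculum 2 × 105 to 5 × 10^5 CFU/ml, spores counted in a hematocytometer. MIC read at 48 h as the concentration giving complete inhibition of visual growth. Strains with itraconazole MICs of ≥8 mg/liter were tested at least twice on different days (2 to 11 times). Values are geometric means of MICs. QC strain ATCC 204305 was included.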

Aspergillus fumigatus [2] = experiment: Antimicrobial activity against azole-susceptible Aspergillus fumigatus after 48 hrs by microdilution method
Summary of the method: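 EUCAST broth microdilution on clinical isolates, RPMI 1640 with glucose to 2%. Inoculum 2 × 105 to 5 × 10^5 CFU/ml, counted as spores in a hematocytometer. MIC read at 48 h as the lowest concentration giving complete inhibition of visual growth. Strains with itraconazole MIC ≤1 mg/liter tested once, some at least twice. Values summarised as geometric means; QC strain ATCC 204305 run alongside.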

Aspergillus fumigatus [3] = experiment: Antimicrobial activity against azole-resistant Aspergillus fumigatus harboring M220V, M220K, M220T and M220I mutation in cyp51A gene after 48 hrs by microdilution method; summary of the method: as §1
Aspergillus fumigatus [4] = experiment: Antimicrobial activity against azole-resistant Aspergillus fumigatus harboring Tandem repeat-L98H (TR) mutation in cyp51A gene after 48 hrs by microdilution method; summary of the method: as §1

| Structure (SMILES) | MIC (Aspergillus fumigatus [1]) [µg/mL] | MIC (Aspergillus fumigatus [2]) [µg/mL] | MIC90 (Aspergillus fumigatus [2]) [µg/mL] | MIC (Aspergillus fumigatus [3]) [µg/mL] | MIC (Aspergillus fumigatus [4]) [µg/mL] |
| --- | --- | --- | --- | --- | --- |
| CCC(C)n1ncn(-c2ccc(N3CCN(c4ccc(OCC5COC(Cn6cncn6)(c6ccc(Cl)cc6Cl)O5)cc4)CC3)cc2)c1=O (stereo not given) [ITRACONAZOLE] | 16 (≈ 22.7 µM) | 0.32 (≈ 0.453 µM) | 0.5 (≈ 0.709 µM) | 16 (≈ 22.7 µM) | 16 (≈ 22.7 µM) |
| CC[C@@H]([C@H](C)O)n1ncn(-c2ccc(N3CCN(c4ccc(OC[C@@H]5CO[C@@](Cn6cncn6)(c6ccc(F)cc6F)C5)cc4)CC3)cc2)c1=O [POSACONAZOLE] | 1.6 (≈ 2.28 µM) | 0.08 (≈ 0.114 µM) | 0.125 (≈ 0.178 µM) | 0.65 (≈ 0.928 µM) | 0.68 (≈ 0.97 µM) |
| C[C@@H](c1nc(-c2ccc(C#N)cc2)cs1)[C@](O)(Cn1cncn1)c1ccc(F)cc1F [RAVUCONAZOLE] | 0.32 (≈ 0.731 µM) | 0.6 (≈ 1.37 µM) | 1 (≈ 2.29 µM) | 1.85 (≈ 4.23 µM) | 6.8 (≈ 15.5 µM) |
| C[C@@H](c1ncncc1F)[C@](O)(Cn1cncn1)c1ccc(F)cc1F [VORICONAZOLE] | 0.42 (≈ 1.2 µM) | 0.53 (≈ 1.52 µM) | 1 (≈ 2.86 µM) | 1 (≈ 2.86 µM) | 3.7 (≈ 10.6 µM) |
